Sampled rows, rich in hits. Any-hit rate of the full collection: about 1.3%.
CRFR2-BP antag = antagonists of CRF-BP/CRF-R2 complex, primary screen, cell-based, HEK293, calcium dye fluorescence, uHTS; 350,000 tested, 0.59% active; inhibition, % at 11.8 µM; CRF-induced calcium fluorescence;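 active = inhibition of the ligand-induced calcium signal above about 50% at the single tested concentration, limit read from the data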
CRFBP-R2 agonist = agonists of CRF-BP/CRF-R2 complex, primary screen, cell-based, HEK293, calcium dye fluorescence, uHTS; calcium dye fluorescence (FLIPR); percent of saturating CRF peptide response; activation, % at 13.2 µM; 350,000 tested, 0.46% active; AID 588473, 2011;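 active = activation of at least 50%, plus an integration ratio under a set limit after plate pattern correction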;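 also: plate controls were neutral control wells without compound for no effect and CRF at EC100 for full effect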
Tn6 DDE FP = inhibitors of Tn6 peptide binding to fibrin DD(E), primary screen, biochemical, fluorescence polarization, human fibrin, Tn6 probe; Fibrinogen beta chain (Homo sapiens), P02675; Fibrin DD(E) TRITC-Tn6 fluorescence polarization displacement; inhibition, % at 8.3 µM; 370,000 tested, 0.21% active;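 active = inhibition above a per-campaign cutoff: mean of compounds within control limits plus 3 SD, cut at about 15% in these data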;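 also: 0% = median of all compound wells on the plate and 100% = blocking peptide control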
Target sequence (P02675 whole entry, looked up): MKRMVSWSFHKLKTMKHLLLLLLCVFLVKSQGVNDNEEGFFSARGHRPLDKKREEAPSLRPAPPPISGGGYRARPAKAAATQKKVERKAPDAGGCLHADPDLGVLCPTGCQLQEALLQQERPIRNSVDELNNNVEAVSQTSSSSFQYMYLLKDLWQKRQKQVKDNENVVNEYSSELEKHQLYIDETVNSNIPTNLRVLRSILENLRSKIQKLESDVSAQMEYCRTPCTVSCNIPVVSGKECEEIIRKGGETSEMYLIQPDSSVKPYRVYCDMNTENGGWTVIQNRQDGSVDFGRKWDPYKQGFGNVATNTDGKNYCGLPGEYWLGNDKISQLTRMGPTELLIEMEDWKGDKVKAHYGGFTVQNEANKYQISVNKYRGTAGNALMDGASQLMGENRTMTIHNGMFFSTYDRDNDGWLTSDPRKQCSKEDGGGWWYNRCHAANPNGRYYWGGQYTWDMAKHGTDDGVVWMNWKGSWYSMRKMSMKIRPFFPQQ
DDE Tn7 FP inh = inhibitors of Tn7 peptide binding to fibrin DD(E), primary screen, biochemical, fluorescence polarization, human fibrin, Tn7 probe; Fibrinogen beta chain (Homo sapiens), P02675; inhibition, % at 8.3 µM; AID 720508, 2013; 370,000 tested, 0.13% active; FP displacement of FITC-Tn7 peptide from fibrin DD(E); 0% = median of compound wells per plate;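 active = inhibition above the mean of compounds falling within the control limits plus 3 SD of them, cut at about 14% in these data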;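 also: 0% = plate median of compound wells and 100% = 10 µM Aha-Tn7 peptide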
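System: human fibrin DD(E); quantity: Fibrin-DD(E) at 2 µM final; also added: fluorescent Tn7 probe at 0.1 µM; compound dosing: single nominal test concentration of 8.3 µM per compound; schedule: 10 min preincubation, 3 h with tracer, room temperature; detection: fluorescence polarization of the labelled Tn7 tracer; repeats: one replicate per compound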
Tn7 DDE conf = inhibitors of Tn7 peptide binding to fibrin DD(E), confirmation, biochemical, fluorescence polarization, human fibrin, Tn7 probe. shares compounds with DDE Tn7 FP inh. FP displacement of TRITC-Tn7 peptide from DD(E); 0% set at plate's compound-well median. inhibition, % at 8.3 µM. 460 tested, 5% active;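 active = inhibition above the campaign cutoff, the mean of compounds within control limits plus 3 SD, cut at about 14% in these data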;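 also: 100% = median FP of high control wells holding Aha-Tn7 inhibitor peptide; displacers lower polarization since freed probe rises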
Tn7 DDE ctr = counter-screen hit for Tn7 peptide-fibrin DD(E) binding disruption; shares compounds with DDE Tn7 FP inh; TRITC-Tn7 probe displacement, fluorescence polarization; inhibition, % at 8.3 µM; 460 tested, 3% active;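 active = inhibition above the cutoff, the mean of compounds lying between the control bounds plus 3 SD of those compounds, cut at about 17% in these data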;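 also: 0% = median of compound sample wells and 100% = excess unlabeled Aha-Tn7 peptide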
* = called active by the depositor; / = not tested or not shown.

SMILES | CRFR2-BP antag | CRFBP-R2 agonist | Tn6 DDE FP | DDE Tn7 FP inh | Tn7 DDE conf | Tn7 DDE ctr
CCOC(=O)C(Cc1ccc(OC)c([N+](=O)[O-])c1)NC(=O)CCC(=O)Nc1ccc(OC)cc1 (stereo not given) | -10 | -5 | 2 | 1 | / | /
C=CCC(=O)NC1CCCc2c1cnn2-c1cc(F)cc(F)c1 (stereo not given) | 3 | 0 | 5 | 15* | -6 | -9
CC1CN(C(=O)c2ccccc2)OC(c2ccc3c(c2)OCO3)O1 (stereo not given) | 8 | 0 | 6 | 15* | -3 | -1
CCOc1ccccc1C=C1SC(=S)N(CC)C1=O | -13 | 3 | 5 | -10 | / | /
Cc1cc(C(=O)Nc2ccc(Cl)c(Cl)c2)n(-c2ccccc2)n1 | / | / | 1 | 5 | / | /
COc1ccccc1-c1cc(N)n(S(=O)(=O)c2ccc(F)c(C)c2)n1 | 3 | -2 | 6 | 14* | -2 | -8
O=C(OCc1cn([C@H]2CN(C(=O)C3CCCCC3)[C@@H](c3ccccc3)C[C@@H]2O)nn1)c1ccccc1 | -10 | -1 | 7 | 15* | 3 | 6
CCN(C(=O)C1CCCN1S(=O)(=O)c1cccnc1)c1ccccc1 (stereo not given) | / | / | -3 | 4 | / | /
Cc1ccc2c(c1)N(CCCC(=O)N(C)Cc1ccccc1F)C(=O)CO2 | / | / | -9 | -6 | / | /
Cc1cc(C)cc(N(CC(=O)NC2CCC(C)CC2)S(=O)(=O)c2ccc(Cl)s2)c1 (stereo not given) | / | / | 1 | -4 | / | /
O=c1[nH]cnc2c1c(-c1ccccc1)cn2-c1ccccc1 | 12 | -1 | 7 | 17* | 2 | -7
Nc1ccc2nc3c(=O)n(C4CCCCC4)c(=O)[nH]c3nc2c1 | -119 | 167* | 8 | 27* | -6 | 7
CCCCC(=O)Nc1ccc(NC(=S)NC(=O)CC)cc1OC | 12 | -2 | -3 | -4 | / | /
O=C(c1ccccc1)c1ccc2c(c1)OCCOCCOCCOCCO2 | 4 | 1 | 10 | 14* | -2 | -6
CC(OC(=O)c1ccco1)C(=O)Nc1ccc(Cl)cn1 (stereo not given) | 1 | 0 | 1 | 15* | -3 | -7
COC(=O)c1cc(-c2cc3ccccc3s2)c(=O)n2c1CCC2 | / | / | 7 | -4 | / | /
COc1ccc(/C=N/c2c(-c3ccco3)nc3ccccn23)cc1OC | -2 | 4 | -5 | 15* | 8 | 3
CCCN1C(=O)/C(=C/c2c(N3CCNC(=O)C3CC(=O)OCC)nc3c(C)cccn3c2=O)SC1=S (stereo not given) | -200 | 191* | / | / | / | /
COc1ccc(CC(NC(C)=O)C(=O)NC2CCN(c3c(Cc4ccccc4)c(C)nc4ncnn34)CC2)c(OC)c1 (stereo not given) | 28 | -3 | -3 | 14* | 9 | 6
COc1ccc(-c2ccc([C@H]3[C@H]4C=CC[C@@H](C)[C@@H]4C(=O)N3Cc3ccccc3)c(F)c2)cc1OC | 0 | 5 | -9 | 14* | 2 | -12
Cc1ccc(-n2c(SCc3ccc(Cl)c(Cl)c3)nnc2-c2ccc(C(C)(C)C)cc2)cc1 | / | / | 2 | 0 | / | /
Cc1ccc(/C=C2/NC(=O)N(c3ccccc3)C2=O)o1 | -5 | 1 | 5 | -1 | / | /
C[C@H](O)[C@@H]1CN2CCc3c([nH]c4c(-c5ccccc5)cccc34)[C@@H]2C[C@@H]1N(C)CC1CCCCC1 | / | / | 2 | -4 | / | /
CCCCn1c(=N)c(S(=O)(=O)c2ccc(Br)cc2)cc2c(=O)n3cccc(C)c3nc21 | -68 | 59* | -1 | 3 | / | /
COc1ccc(/C=C/C(=O)OCC(=O)NC(C)CCc2ccccc2)cc1OC (stereo not given) | 26 | -4 | 7 | 14* | 1 | -2
Cc1ccc(-c2nnc3n2N=C(c2ccc(-c4ccccc4)cc2)CS3)cc1 | / | / | 3 | -4 | / | /
COc1ccccc1NC(=O)CSc1nnc(COc2ccccc2OC)n1C | -5 | -1 | 0 | 14* | 4 | 2
O=C(COc1ccccc1)N(Cc1cccs1)C1CCS(=O)(=O)C1 (stereo not given) | -14 | -5 | 7 | -2 | / | /

High-throughput results as filed in PubChem.
